# High-throughput results: PubChem, several laboratories
# TPT1 inhibitor = Candida albicans TPT1 enzyme inhibitors, primary screen, biochemical, fluorescence polarization; tRNA 2'-phosphotransferase TPT1 (Candida albicans SC5314); 300,000 compounds, 0.81% hits; AID 1962, 2009; recombinant caTPT1, FP RNA substrate dephosphorylation; inhibition, % at 5 µM;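 active means inhibition above the mean of all tested compounds plus 3 SD, set per screening campaign, cut at about 24% in these data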;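 further: plate controls were DMSO alone for no effect and ferristatin control at 100 nM for full effect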
# HNF4A DNA FP = change in binding of human HNF4A to DNA, primary screen, biochemical, fluorescence polarization, FITC-DNA; Hepatocyte nuclear factor 4-alpha (Homo sapiens), P41235; 1 h; activity change, % at 10 µM; 360,000 compounds, 0.3% hits; in the data active means activity change above about 30%, passing the limit was not always enough
# Target sequence (P41235 whole entry, looked up): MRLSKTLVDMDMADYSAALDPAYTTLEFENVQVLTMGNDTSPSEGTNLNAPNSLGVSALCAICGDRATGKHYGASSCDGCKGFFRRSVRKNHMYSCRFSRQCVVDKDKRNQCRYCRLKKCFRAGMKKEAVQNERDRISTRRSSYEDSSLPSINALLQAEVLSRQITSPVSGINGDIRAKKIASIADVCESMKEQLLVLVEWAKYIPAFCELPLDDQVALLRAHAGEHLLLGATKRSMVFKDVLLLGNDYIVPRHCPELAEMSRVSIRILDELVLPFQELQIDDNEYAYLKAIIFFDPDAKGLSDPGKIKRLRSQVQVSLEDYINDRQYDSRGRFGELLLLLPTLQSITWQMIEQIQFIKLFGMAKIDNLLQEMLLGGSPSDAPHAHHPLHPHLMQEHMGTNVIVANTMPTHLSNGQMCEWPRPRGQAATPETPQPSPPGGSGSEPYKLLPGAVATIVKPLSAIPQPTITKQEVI
# CSN deneddyl inh = inhibitors of CSN-mediated cullin deneddylation, primary screen, biochemical, fluorescence polarization, uHTS. Purified CSN, SCF-Nedd8-OG deneddylation. 360,000 compounds, 0.38% hits. AID 651999, 2013. inhibition, % at 12.5 µM;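 active means pattern-corrected inhibition above about 35%, with an unprinted fluorescence ratio check between 0.5 and 1.5, limit read from the data, passing the limit was not always enough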;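 further: 0% = enzyme with substrate and 100% = substrate without enzyme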
#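 Material: purified human Csn5 enzyme expressed in HEK293T cells / Medium: Tris buffer pH 7.5, NaCl, DTT, Tween-20, trehalose, ovalbumin / Compound dosing: 12.5 µM single point / Schedule: 90 min incubation of compound, enzyme and substrate at room temperature / Signal: fluorescence polarization of the substrate / Control set: no-enzyme wells high, enzyme-with-substrate wells low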
# Rpn11 block = Rpn11 (PSMD14) deubiquitinase inhibitors, primary screen, biochemical, fluorescence polarization, uHTS. 26S proteasome non-ATPase regulatory subunit 14 (Homo sapiens), O00487. human 26S proteasome, Ub4-pepOG fluorescence polarization; 20S core pre-blocked with epoxomicin. calls only at 20 µM. 360,000 compounds, 0.59% hits. AID 588493, 2011;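 active means inhibition at 20 µM, scaled to each plate's controls, above about 33%, limit read from the data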
# caTPT1 confirm = Candida albicans TPT1 inhibitors, confirmation, biochemical, fluorescence polarization, triplicate; shares compounds with TPT1 inhibitor; recombinant caTPT1, RNase T1 coupled; inhibition, % at 5 µM; 2,400 compounds, 74% hits;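 active means inhibition above the primary screen limit, the mean inhibition of all tested compounds plus 3 SD, cut at about 25% in these data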
# RNase T1 counter = RNase T1 inhibitors, counter-screen for TPT1 inhibitor project, biochemical, fluorescence polarization; 2,400 compounds, 83% hits; RNase T1 cleavage, 1536-well; shares compounds with TPT1 inhibitor; inhibition, % at 5 µM;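 active means inhibition above the solvent-only control well mean plus 3 SD, limit set per screening run, cut at about 23% in these data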;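 further: plate controls were DMSO wells with enzyme for no effect and wells without RNase T1 for full effect; inhibitors block cleavage so intact labeled substrate keeps polarization high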
# Numbers without * were called inactive; i = inactive; . = not tested or not shown; + = active, no number. Hits are enriched below; roughly 1.5% of the tested compounds scored in any of these assays.
SMILES,TPT1 inhibitor,HNF4A DNA FP,CSN deneddyl inh,Rpn11 block,caTPT1 confirm,RNase T1 counter
CCN(CC)C(=O)Cn1c(C)c(/C=C/c2cc[n+](C)cc2)c2ccccc21,108*,158,99*,.,108*,107*
O=C1NC(=S)S/C1=C\c1ccc(SCc2ccccc2)o1,47*,35*,69,+,46*,65*
CC(C)Cc1cc(C(=O)N(C)C2CCCN(Cc3ccccc3F)C2)n(C)n1 (centres undefined),2,-4,-5,i,.,.
CC(=O)Oc1ccccc1C(=O)C=Cc1cccc([N+](=O)[O-])c1,.,0,13,i,.,.
Cc1nnc(N/N=C/c2ccco2)n1N,70*,1,-4,i,11,17
Cc1cccc(C)c1C(O)c1ncc(-c2ccccc2C(F)(F)F)[nH]1 (centres undefined),.,0,-3,i,.,.
COc1cc(/C=C(\C#N)c2nc3ccccc3n2C)cc(OC)c1O,83*,3,18,.,101*,101*
Nc1c(C(=O)Nc2ccc(S(=O)(=O)N3CCCC3)cc2)sc2nc3cc4c(cc3cc12)CCC4,39*,5,7,i,25*,34*
CCN1CC2=C(OC(N)=C(C#N)C2c2cccs2)/C(=C\c2cccs2)C1 (centres undefined),26*,5,10,.,14,21
CCc1cccc(OCCCn2ccnc2)c1,36*,0,0,i,3,9
CN(C)c1ccc(/C=N/N(CCC#N)C2=NS(=O)(=O)c3ccccc32)cc1,27*,10,28,.,8,17
CC1(C(=O)NS(=O)(=O)c2cccc(Cl)c2)CCN1C(=O)CCc1cccs1 (centres undefined),.,6,-1,i,.,.
CCC(C)n1c(-c2ccco2)nc2nc3ccccc3nc21 (centres undefined),27*,.,.,.,15,19
COc1cc([N+](=O)[O-])ccc1-c1ccc(/C=N/NC(N)=O)o1,51*,87*,43*,.,58*,68*
CCOC(=O)c1ccc(NCn2c(=O)oc3ccccc32)cc1,31*,22,28,.,44*,57*
COc1ccc(N2CCN(C(=O)c3ccc4c(c3)NC(=O)C(CSCc3ccc(C)cc3)N4)CC2)cc1 (centres undefined),92*,.,.,.,22,34*
CCn1c(O)c(/C=N/N=C/c2ccccc2)c2ccc(C3=NNC(=O)CC3)cc21,61*,-10,-77,.,72*,84*
C/C(=N\NC(=O)CCc1c[nH]c2ccccc12)c1ccc([N+](=O)[O-])cc1,0,-4,-1,i,.,.
O=C(NC1CC1)c1ccc(S(=O)(=O)NCC2CCCCC2)cc1,-2,-1,2,i,.,.
CCOC(=O)c1c(NC(=O)CCS(=O)(=O)c2ccccc2)sc2c1CCN(C)C2,35*,21,18,i,21,28*
COc1ccc(N2CCN(C(=O)c3ccc4c(c3)NC(=O)C(CSCc3cccc(F)c3)N4)CC2)cc1 (centres undefined),85*,.,.,.,8,14
Cc1nnsc1C(=O)NC1CCCc2c1cnn2-c1cc(F)cc(F)c1 (centres undefined),-2,1,4,i,.,.
COc1cccc(CN(C)C(=O)c2ccc(S(=O)(=O)Nc3ccccc3C)cc2)c1OC,.,4,-5,i,.,.
CCCOc1cc(N(CC)CC)ccc1/C=C(/C#N)c1nc2ccc(C)cc2[nH]1,184*,103,8,.,193*,171*
CCCCC[C@H](C)N1C[C@@H](COCc2ccccc2)Oc2cc(N3CCC[C@@H]3COC)ccc2S1(=O)=O,.,-2,1,.,.,.
Cc1ccccc1[C@@H](NC(=O)OC(C)(C)C)C(=O)OC(C)(C)C,.,2,0,i,.,.
Cc1cc2oc(=O)cc(CN3CCCc4ccccc43)c2cc1C,48*,8,7,.,43*,53*
O=C(N/N=C/c1c(O)n(-c2ccc(Cl)cn2)c(=O)c2ccccc12)C1CC1,18,13,1,i,.,.
CCN1CCc2nc(NC(=O)c3ccc4c(c3)OCCO4)sc2C1,36*,17,11,i,21,28*
